Published values gathered from unrelated publications.
Compare with care: the assays were run in different laboratories.
Route: oral

NS(=O)(=O)NCCNc1nonc1C(=NO)Nc1ccc(F)c(Br)c1 — Tmax (human, plasma; 700 mg, multiple doses, twice daily, steady state, patients): 3 h
CC(C)(Sc1ccncc1-c1ccc(C#N)c2ccccc12)C(=O)O — Tmax (male human, plasma; 5 mg, single dose, fed, healthy volunteers): 1.25 h
C[C@@H](Nc1cc(F)cc(F)c1)c1cc(C(=O)N(C)C)cc2c(=O)cc(N3CCOCC3)oc12 — Tmax (human, plasma; 360 mg, single dose, patients): 1.53 h
CCc1nc2c(C)cc(N3CCN(CC(=O)N4CC(O)C4)CC3)cn2c1N(C)c1nc(-c2ccc(F)cc2)c(C#N)s1 — Tmax (human, plasma; 600 mg, single dose, fasted, healthy volunteers): 1.8 h
COc1cc(N2CCC(N3CCN(C)CC3)CC2)ccc1Nc1ncnc(Nc2ccccc2S(=O)(=O)C(C)C)n1 — Tmax (human, plasma; 325 mg, multiple doses, patients): 3.75 h
CC(C)(O)c1ccccc1-c1ccc2[nH]c(/C=C/c3ccc(C(F)(F)F)cc3)nc2c1 — Tmax (male human, plasma; 50 mg, single dose, fasted): 2.9 h
Cn1cc(-c2ccc(S(=O)(=O)[C@@H]3C[C@@H](C(=O)NC4(C#N)CC4)N(C(=O)C4(C(F)(F)F)CC4)C3)c(C(F)(F)F)c2)cn1 — Tmax (human, plasma; 600 mg, single dose, fasted, healthy volunteers): 3.5 h
C=CC(=O)N(C)CCOc1c(N)ncnc1-c1cc(F)cc(NC(=O)c2ccc(C3CC3)cc2F)c1C — Tmax (human, blood; 60 mg, single dose, healthy volunteers): 1.01 h
CC(C)n1cc(C#N)c2cc(-n3cc(C(=O)O)cn3)ccc21 — Tmax (human, plasma; 25 mg, single dose, fasted, healthy volunteers): 2.3 h
COc1ccc([C@@H]2CN(C(=O)[C@@H](O)CO)C[C@@]2(C)[C@@H](C)O)cc1OC1CN(c2ccc(C)cn2)C1 — Tmax (human, plasma; 40 mg, single dose, healthy volunteers): 3.88 h
